Experimental data reported in paper PMC9716260 (Cancer Discovery, 2022).

Columns and labels:
BRG1/BRM = assay: Immunoblot for BRG1/BRM and cleaved PARP in degrader-treated neurospheres; assay type: cell-based, human
Outline: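 BT869, HSJD-DIPG007 and SU-DIPGXIIIP* neurospheres were collected 24, 48 and 72 h after rising degrader concentrations; SU-DIPGXIIIP* was also collected at 6 h. SU-DIPGXIIIP* gave nuclear extracts; the other two gave whole-cell lysates in NP-40/deoxycholate/SDS buffer with protease and phosphatase inhibitors. Blots were blocked in 5% milk/TBST, then BRG1, BRM, PARP, cleaved PARP, GAPDH and H3 antibodies at 1:1,000 overnight at 4°C, then HRP secondary 1 h at RT, then ECL.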

[1] = system: BRG1 binding sites in BT869 (H3.3K27M-glioma) neurospheres; assay: ATAC-seq chromatin accessibility in drug-treated BT869 neurospheres; assay type: cell-based, human; details: BT869, 1 μmol/L, 24 and 48 hours
Outline: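 BT869 neurospheres were exposed to DMSO or 1 μmol/L BRG1/BRM inhibitor or degrader and collected 24 or 48 h later without FACS enrichment of viable cells. Bulk ATAC-seq was run as two biological replicates, each with two technical replicates. Genes linked to differentially accessible peaks were overlapped with single-cell H3K27M glioma metaprograms.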

[2] = system: SW-13 BRG1/BRM-deficient adrenocortical carcinoma cell line; assay: Cell viability in BRG1/BRM-deficient control cell line; assay type: cell-based; details: Homo sapiens, SW13
Outline: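 SW-13 cells were dosed with test compound at 24 and 96 h after plating, across 10 nmol/L to 10 μmol/L. Viability was read by CellTiter-Glo 7 days after drug exposure. Concentrations were log10-transformed and responses normalized to DMSO controls. Log IC50 was interpolated from a variable-slope least-squares fit.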

BRG1 = BRG1 (Homo sapiens, UniProt P51532); assay: SILAC quantitative proteomics in BT869 neurospheres; assay type: cell-based; details: BT869, 1 μmol/L, 2 days of treatment
Chain of BRG1 (P51532 whole entry): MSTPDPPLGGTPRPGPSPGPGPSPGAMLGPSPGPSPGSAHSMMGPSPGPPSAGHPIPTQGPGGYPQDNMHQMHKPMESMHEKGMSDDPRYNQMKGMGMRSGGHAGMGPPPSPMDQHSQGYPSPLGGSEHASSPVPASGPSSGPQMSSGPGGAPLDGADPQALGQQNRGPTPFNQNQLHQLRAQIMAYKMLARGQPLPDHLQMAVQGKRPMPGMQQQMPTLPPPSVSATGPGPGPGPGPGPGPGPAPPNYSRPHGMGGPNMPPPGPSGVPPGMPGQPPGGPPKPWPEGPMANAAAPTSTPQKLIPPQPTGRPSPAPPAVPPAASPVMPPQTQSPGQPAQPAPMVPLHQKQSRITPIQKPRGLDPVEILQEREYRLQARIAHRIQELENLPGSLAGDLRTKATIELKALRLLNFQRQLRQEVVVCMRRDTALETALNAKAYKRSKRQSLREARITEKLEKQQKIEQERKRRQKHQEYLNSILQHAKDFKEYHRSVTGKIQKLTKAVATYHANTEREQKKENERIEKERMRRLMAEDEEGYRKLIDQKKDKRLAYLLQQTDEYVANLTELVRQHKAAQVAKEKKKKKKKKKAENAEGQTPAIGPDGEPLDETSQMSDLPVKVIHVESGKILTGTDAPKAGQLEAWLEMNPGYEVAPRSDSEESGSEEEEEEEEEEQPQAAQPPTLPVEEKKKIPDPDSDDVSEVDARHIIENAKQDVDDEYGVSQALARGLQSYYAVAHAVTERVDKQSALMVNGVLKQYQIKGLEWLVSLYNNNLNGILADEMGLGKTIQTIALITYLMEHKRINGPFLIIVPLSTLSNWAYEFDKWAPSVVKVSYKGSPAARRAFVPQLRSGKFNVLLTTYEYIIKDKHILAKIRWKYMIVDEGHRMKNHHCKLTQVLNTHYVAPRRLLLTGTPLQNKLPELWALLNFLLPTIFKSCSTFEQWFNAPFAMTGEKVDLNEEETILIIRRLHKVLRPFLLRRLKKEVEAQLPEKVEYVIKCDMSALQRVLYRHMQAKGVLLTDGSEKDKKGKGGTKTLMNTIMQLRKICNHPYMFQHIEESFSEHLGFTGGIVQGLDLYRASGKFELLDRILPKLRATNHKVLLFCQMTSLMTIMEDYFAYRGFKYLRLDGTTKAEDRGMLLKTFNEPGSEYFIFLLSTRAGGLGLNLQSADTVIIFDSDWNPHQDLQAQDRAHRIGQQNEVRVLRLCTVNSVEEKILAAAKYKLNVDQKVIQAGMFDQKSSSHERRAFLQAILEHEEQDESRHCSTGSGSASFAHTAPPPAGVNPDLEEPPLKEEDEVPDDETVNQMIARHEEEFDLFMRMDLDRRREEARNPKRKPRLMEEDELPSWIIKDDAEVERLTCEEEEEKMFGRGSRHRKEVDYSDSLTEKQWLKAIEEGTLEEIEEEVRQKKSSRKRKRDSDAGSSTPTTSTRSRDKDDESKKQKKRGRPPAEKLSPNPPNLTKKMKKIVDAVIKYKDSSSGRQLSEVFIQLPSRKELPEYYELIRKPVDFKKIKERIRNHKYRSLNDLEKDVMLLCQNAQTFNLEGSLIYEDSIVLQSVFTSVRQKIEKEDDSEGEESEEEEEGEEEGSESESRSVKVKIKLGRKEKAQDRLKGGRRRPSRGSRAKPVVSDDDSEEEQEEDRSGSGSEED
Outline: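 BT869 cells were SILAC-labelled for 5 passages in custom TSM medium with heavy (13C615N2 lysine, 13C615N4 arginine) or light amino acids; incorporation was >95%. Cells (1.5 × 106) were seeded 1 day ahead, then given DMSO (light) or 1 μmol/L degrader (heavy) for 48 h. Lysis was in RIPA with protease inhibitors, benzonase and 1 mmol/L DTT. BCA-matched lysates were mixed 1:1. Significance came from a heteroscedastic two-tailed t test.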

[3] = Pharmacokinetic study, drug in plasma and brain after intraperitoneal dose; assay type: in vivo, CD1 mice; details: after intraperitoneal administration, mass spectrometry
Outline: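 Female CD1 mice, three per time point, received a single i.p. dose of test compound in 10% hydroxypropyl β-cyclodextrin in sterile water. Plasma and brain were collected at 30 min, 2 h and 4 h and quantified by LC/MS-MS. Parameters came from a noncompartmental model.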

[4] = system: BT869 (H3.3K27M-glioma) subcutaneous tumors; assay: Subcutaneous xenograft, BT869; assay type: in vivo, NSG mice
Outline: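 Female NSG mice aged about 6–8 weeks were implanted with BT869 cells, 3 × 10^6 in PBS/Matrigel, into the right flank. Groups of 10 received the degrader at 50 mg/kg i.p. daily or vehicle for up to 60 days. BRG1 immunostaining was scored as nuclear DAB OD mean.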

[5] = Kinetic solubility analysis; assay type: physicochemical; details: PBS, pH 7.4, aqueous buffer, kinetic from dmso stock
Outline: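 Test compound as a 10 mmol/L DMSO stock was diluted into 50 mmol/L PBS, pH 7.4, to a final 200 μmol/L. This was done in the lower chamber of filter vials by a contract laboratory.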

[6] = Plasma level after a single subcutaneous injection; assay type: in vivo; details: single subcutaneous injection of 50 mg/kg

SMILES	Time to degradation of BRG1/BRM (BRG1/BRM; SU-DIPGXIIIP* cells) [h]	Lowest concentration degrading BRG1/BRM (BRG1/BRM; SU-DIPGXIIIP* cells, 6 hours) [nmol/L]	DNA accessibility at BRG1 binding sites (ATAC-seq) [1]	IC50 [2] [µM]	Proteins degraded (SILAC) (BRG1)	Time to complete degradation of BRG1/BRM (BRG1/BRM; BT869 cells) [h]	Time to complete degradation of BRG1/BRM (BRG1/BRM; HSJD-DIPG007 cells) [h]	Time to complete degradation of BRG1/BRM (BRG1/BRM; SU-DIPGXIIIP* cells) [h]	Blood–brain barrier penetrance [3]	Degradation of BRG1 in treated tumors ([4]; BT869 s.c., 50 mg/kg i.p. daily, versus vehicle)	Body weight and toxic effects (plasma, liver, spleen) ([4]; mice treated for 45 days, Compound 14 20 mg/kg i.p. daily, JQ-dS-4 50 mg/kg i.p. daily)	solubility at 24 h [5] [µM]	Plasma levels [6] [ng/mL]	Plasma levels ([6]; converted from ng/mL) [nM]
Cc1ncsc1-c1ccc([C@H](C)NC(=O)[C@@H]2C[C@@H](O)CN2C(=O)[C@@H](NC(=O)CN2CCN(c3cc(-c4ccccc4O)nnc3N)CC2)C(C)(C)C)cc1 [AU-15330, reference compound]	≤ 6	500	decrease in DNA accessibility at BRG1 binding sites	–	–	–	–	–	–	–	–	–	–	–
O=C1CCC(N2C(=O)c3cccc(NCCCCNC(=O)c4cccc(C#Cc5cc(NC(=O)Nc6ccnc(Cl)c6)ccn5)c4)c3C2=O)C(=O)N1 (stereo not drawn) [JQ-dS-4, 3-((4-(3-(2-chloropyridin-4-yl)ureido)pyridin-2-yl)ethynyl)-N-(4-((2-(2,6-dioxopiperidin-3-yl)-1,3-dioxoisoindolin-4-yl)amino)butyl)benzamide]	–	–	decrease in DNA accessibility at BRG1 binding sites	6	BRG1 was one of the top significant proteins degraded	48	72	72	limited penetration into brain tissue	negligible degradation of BRG1	did not observe any significant changes in body weight or toxic effects	< 1.56	240	~300
